Consider one compound from ChEMBL document CHEMBL5247577, “Improved Selective Class I HDAC and Novel Selective HDAC3 Inhibitors: Beyond Hydroxamic Acids and Benzamides” (ACS Med Chem Lett, 2019).

One data set addresses Histone deacetylase. As to the kind of experiment: Inhibition of HDAC in human HeLa cells using FLUOR DE LYS-SIRT1 as fluorogenic substrate incubated for 4 hrs by spectrophotometer based analysis. Format: cell-based.
Another data set deals with Histone deacetylase 1 (Homo sapiens, UniProt Q13547). As to the kind of experiment: Inhibition of human recombinant his tagged HDAC1 expressed in baculovirus expression system using FLUOR DE LYS-SIRT1 as fluorogenic substrate preincubated for 10 mins followed by substrate addition and measured after 1 hr by spectrophotometer based analysis.
Sequence of Histone deacetylase 1 (Q13547 whole entry): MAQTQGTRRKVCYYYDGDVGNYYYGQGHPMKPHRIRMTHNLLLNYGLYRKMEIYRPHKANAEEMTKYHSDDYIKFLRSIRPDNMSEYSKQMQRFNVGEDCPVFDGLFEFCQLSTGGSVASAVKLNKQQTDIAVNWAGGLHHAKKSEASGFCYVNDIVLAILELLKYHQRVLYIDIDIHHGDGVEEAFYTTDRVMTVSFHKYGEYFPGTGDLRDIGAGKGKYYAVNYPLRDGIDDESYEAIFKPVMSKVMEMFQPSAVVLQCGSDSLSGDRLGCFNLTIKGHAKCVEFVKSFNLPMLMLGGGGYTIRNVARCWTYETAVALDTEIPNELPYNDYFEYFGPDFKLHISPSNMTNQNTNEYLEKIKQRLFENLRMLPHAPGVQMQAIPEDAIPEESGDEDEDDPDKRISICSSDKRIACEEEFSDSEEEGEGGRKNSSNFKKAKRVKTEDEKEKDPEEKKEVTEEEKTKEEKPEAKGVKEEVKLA
In another data set the target is Histone deacetylase 2 (Homo sapiens, UniProt Q92769). In words: Inhibition of human HDAC2.
Sequence of Histone deacetylase 2 (Q92769 whole entry): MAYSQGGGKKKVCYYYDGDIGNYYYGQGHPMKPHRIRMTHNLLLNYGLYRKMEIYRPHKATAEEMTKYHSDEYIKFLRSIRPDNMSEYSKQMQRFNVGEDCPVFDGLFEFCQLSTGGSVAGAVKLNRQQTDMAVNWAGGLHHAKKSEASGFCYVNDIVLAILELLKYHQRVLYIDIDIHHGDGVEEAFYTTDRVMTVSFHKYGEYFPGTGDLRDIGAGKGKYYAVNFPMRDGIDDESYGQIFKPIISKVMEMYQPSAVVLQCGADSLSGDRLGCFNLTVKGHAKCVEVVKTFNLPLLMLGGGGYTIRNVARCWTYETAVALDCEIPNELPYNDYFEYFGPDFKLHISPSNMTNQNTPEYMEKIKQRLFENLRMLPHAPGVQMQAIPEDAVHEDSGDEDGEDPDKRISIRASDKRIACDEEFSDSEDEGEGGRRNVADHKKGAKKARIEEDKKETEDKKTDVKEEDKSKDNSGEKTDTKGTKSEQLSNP
The target of data set [1] is Histone deacetylase 5 (Homo sapiens) (UniProt Q9UQL6). In words: Inhibition of human HDAC5 at 5 uM.
Sequence of Histone deacetylase 5 (Homo sapiens) (Q9UQL6 whole entry): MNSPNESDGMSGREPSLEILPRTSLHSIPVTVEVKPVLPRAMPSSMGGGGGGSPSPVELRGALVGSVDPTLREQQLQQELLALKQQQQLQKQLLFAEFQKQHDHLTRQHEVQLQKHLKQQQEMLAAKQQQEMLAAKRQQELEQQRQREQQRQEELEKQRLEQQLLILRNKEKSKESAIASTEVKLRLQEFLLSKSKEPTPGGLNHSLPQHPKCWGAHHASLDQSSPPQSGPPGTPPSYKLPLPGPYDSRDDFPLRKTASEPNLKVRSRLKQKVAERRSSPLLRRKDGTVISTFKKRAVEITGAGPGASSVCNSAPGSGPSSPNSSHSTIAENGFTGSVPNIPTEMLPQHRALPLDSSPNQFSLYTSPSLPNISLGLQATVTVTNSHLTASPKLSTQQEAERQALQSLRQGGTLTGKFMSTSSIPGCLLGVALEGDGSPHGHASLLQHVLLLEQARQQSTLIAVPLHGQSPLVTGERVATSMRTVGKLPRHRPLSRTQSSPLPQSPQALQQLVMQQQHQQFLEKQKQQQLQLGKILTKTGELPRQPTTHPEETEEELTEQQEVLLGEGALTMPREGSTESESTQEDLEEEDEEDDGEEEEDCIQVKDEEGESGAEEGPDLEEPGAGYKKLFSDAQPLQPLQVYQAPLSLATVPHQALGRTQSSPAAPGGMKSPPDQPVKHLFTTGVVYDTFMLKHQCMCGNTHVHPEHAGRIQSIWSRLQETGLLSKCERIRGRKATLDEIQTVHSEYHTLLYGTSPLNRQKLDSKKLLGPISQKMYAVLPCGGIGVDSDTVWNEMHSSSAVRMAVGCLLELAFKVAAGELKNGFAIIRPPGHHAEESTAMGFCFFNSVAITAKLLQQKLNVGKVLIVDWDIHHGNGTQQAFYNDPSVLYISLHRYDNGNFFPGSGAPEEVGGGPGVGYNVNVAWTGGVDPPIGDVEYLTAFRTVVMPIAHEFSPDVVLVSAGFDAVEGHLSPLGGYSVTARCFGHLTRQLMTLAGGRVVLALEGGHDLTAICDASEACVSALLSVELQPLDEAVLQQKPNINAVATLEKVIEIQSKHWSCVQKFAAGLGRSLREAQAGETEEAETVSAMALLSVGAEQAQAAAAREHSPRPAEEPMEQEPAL
The target of a further data set is Histone deacetylase 3 (Homo sapiens, UniProt O15379). In words: Inhibition of human HDAC3 expressed in baculovirus infected insect cells using FLUOR DE LYS-SIRT1 as fluorogenic substrate preincubated for 10 mins followed by substrate addition and measured after 1 hr by spectrophotometer based analysis.
Sequence of Histone deacetylase 3 (O15379 whole entry): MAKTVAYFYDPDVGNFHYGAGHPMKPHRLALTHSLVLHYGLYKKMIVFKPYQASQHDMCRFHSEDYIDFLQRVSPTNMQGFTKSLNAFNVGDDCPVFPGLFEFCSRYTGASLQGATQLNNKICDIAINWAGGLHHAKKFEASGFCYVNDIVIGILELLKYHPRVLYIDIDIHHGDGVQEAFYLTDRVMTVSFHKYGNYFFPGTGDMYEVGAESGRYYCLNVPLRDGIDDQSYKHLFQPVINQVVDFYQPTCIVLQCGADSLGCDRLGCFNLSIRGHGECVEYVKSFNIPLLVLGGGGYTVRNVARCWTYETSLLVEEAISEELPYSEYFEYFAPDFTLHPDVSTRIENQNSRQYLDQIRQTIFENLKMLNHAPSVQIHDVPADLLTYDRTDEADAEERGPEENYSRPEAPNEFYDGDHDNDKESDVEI
Data set [2] concerns the target T1, Protein deacetylase HDAC6 (Homo sapiens, UniProt Q9UBN7).
T1 sequence (Q9UBN7 whole entry): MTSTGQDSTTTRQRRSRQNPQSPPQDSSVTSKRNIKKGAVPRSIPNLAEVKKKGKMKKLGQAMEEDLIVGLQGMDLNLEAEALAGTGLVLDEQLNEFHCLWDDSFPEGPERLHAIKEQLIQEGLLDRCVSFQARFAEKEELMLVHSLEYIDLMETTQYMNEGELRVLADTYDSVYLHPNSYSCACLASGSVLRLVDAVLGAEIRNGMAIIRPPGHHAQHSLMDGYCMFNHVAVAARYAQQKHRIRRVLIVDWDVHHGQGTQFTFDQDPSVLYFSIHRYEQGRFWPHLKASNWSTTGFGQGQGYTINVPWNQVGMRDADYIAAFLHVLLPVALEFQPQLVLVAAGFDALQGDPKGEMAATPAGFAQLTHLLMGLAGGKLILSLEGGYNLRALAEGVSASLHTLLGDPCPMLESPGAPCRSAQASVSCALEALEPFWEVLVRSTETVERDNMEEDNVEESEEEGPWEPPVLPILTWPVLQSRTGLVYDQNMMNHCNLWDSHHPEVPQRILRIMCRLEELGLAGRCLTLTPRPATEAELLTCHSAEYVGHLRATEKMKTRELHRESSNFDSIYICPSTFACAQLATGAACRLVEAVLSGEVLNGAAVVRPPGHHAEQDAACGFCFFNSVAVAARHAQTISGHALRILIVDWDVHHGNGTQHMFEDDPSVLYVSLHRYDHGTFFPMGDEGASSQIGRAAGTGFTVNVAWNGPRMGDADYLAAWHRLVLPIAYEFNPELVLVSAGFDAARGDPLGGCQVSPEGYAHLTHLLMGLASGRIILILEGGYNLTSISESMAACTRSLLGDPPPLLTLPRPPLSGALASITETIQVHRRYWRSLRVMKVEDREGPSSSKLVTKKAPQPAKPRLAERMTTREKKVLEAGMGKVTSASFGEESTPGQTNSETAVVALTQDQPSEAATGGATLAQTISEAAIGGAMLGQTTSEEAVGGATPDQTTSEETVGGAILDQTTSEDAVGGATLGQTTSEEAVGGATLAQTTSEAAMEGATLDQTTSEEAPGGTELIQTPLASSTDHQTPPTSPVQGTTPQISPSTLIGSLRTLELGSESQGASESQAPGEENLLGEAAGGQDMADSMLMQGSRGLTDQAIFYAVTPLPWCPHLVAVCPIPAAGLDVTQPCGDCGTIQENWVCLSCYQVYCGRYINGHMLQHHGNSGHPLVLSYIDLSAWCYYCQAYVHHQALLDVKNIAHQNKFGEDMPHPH
In words: Inhibition of human HDAC6.

In the next data set the target is Cytochrome P450 2D6 (Homo sapiens, UniProt P10635). In words: Inhibition of CYP2D6 (unknown origin). Format: ADME.
Sequence of Cytochrome P450 2D6 (P10635 whole entry): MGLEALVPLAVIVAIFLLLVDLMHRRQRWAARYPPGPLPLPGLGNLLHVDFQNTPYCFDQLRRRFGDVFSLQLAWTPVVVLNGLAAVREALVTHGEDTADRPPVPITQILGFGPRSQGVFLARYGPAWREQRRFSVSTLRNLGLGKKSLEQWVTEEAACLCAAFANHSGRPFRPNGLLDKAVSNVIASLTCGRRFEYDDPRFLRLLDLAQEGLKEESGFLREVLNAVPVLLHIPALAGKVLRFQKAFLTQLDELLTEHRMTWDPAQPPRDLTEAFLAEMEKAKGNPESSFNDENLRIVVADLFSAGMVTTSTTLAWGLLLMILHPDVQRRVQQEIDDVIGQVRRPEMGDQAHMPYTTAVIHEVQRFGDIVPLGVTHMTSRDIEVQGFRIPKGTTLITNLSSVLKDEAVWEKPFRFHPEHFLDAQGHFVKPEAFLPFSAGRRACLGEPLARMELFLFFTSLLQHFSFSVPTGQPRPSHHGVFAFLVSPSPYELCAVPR
The next data set concerns the target Cytochrome P450 2C9 (Homo sapiens, UniProt P11712). As to the kind of experiment: Inhibition of CYP2C9 (unknown origin). It is filed as ADME.
The nature of data set [3]: Genotoxicity in Salmonella typhimurium by Ames test. Format: toxicity. As to conditions: salmonella enterica subsp. enterica serovar typhimurium. The procedure, abridged:
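Bacterial reverse mutation assay in two strains, Salmonella typhimurium and Escherichia coli, scoring reverse mutations.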
(In the Ames test, an excess of revertant colonies over the control signals mutagenicity.)

A short description of data set [4]: Permeability of the compound in porcine brain endothelial cells by BBB assay. Format: ADME, cell-based, Sus scrofa, Endothelial cell. As to conditions: pig; read-out: permeability.
Data set [5] addresses T2, Voltage-gated inwardly rectifying potassium channel KCNH2 (Homo sapiens, UniProt Q12809). As to the kind of experiment: Inhibition of hERG potassium channel incubated for 4 hrs by fluorescence polarization assay. It is filed as toxicity. Background: hERG is a cardiac potassium channel; its block is linked to QT prolongation.
The target of data set [6] is T2, Voltage-gated inwardly rectifying potassium channel KCNH2. In words: Inhibition of hERG by patch clamp assay. Format: toxicity.
Data set [7] in a line: Oral bioavailability in NMRI mouse at 20 mg/kg by LC/MS/MS analysis. Format: ADME, organism-based. As to conditions: in vivo. The procedure, abridged:
(§1)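 Compound dosed as the tartrate salt. Oral doses were 20 mg/kg in mouse, 10 mg/kg in rat and 5 mg/kg in minipig.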

The nature of data set [8]: Oral bioavailability in Gottigen pig by LC/MS/MS analysis. It is filed as ADME, organism-based, Sus scrofa. As to conditions: in vivo. The procedure, abridged: as §1
Data set [9] is described as follows: Clearance in Gottigen pig plasma by LC/MS/MS analysis. Format: ADME, Sus scrofa. In a few lines:
as §1

Data set [10] can be described thus: Volume of distribution at steady state in Gottigen pig by LC/MS/MS analysis. It is filed as ADME, Sus scrofa. As to conditions: in vivo, read-out: Vdss. In a few lines:
as §1

Data set [11] is described as follows: Half life in Wistar rat plasma at 10 mg/kg, po or 2 mg/kg,iv by LC/MS/MS analysis. Format: ADME, organism-based. The procedure, abridged: as §1
Data set [12] is described as follows: Half life in Gottigen pig plasma by LC/MS/MS analysis. Format: ADME, Sus scrofa. The procedure, abridged:
as §1

Data set [13] in a line: AUC in NMRI mouse plasma at 5 to 20 mg/kg, po by LC/MS/MS analysis. Also on record: route po. It is filed as ADME, organism-based. As to conditions: in vivo, dose 5-20 mg/kg. The procedure, abridged: (§2)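 Compound given orally as its tartrate salt at 20 mg/kg in mouse, 10 mg/kg in rat and 5 mg/kg in minipig.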
Data set [14] in a line: AUC in Wistar rat plasma at 5 to 20 mg/kg, po by LC/MS/MS analysis. It is filed as ADME, organism-based. Also on record: route po. As to conditions: dose 5-20 mg/kg. The procedure, abridged: as §2
A short description of data set [15]: AUC in Gottigen pig plasma 5 to 20 mg/kg, po by LC/MS/MS analysis. As to conditions: dose 5-20 mg/kg. Set-up: route po. It is filed as ADME, organism-based, Sus scrofa. In a few lines: as §2

Active and inactive are the calls of the source. The calls are words filed in the database; no cut-off is given here.

T2 sequence (Q12809 whole entry): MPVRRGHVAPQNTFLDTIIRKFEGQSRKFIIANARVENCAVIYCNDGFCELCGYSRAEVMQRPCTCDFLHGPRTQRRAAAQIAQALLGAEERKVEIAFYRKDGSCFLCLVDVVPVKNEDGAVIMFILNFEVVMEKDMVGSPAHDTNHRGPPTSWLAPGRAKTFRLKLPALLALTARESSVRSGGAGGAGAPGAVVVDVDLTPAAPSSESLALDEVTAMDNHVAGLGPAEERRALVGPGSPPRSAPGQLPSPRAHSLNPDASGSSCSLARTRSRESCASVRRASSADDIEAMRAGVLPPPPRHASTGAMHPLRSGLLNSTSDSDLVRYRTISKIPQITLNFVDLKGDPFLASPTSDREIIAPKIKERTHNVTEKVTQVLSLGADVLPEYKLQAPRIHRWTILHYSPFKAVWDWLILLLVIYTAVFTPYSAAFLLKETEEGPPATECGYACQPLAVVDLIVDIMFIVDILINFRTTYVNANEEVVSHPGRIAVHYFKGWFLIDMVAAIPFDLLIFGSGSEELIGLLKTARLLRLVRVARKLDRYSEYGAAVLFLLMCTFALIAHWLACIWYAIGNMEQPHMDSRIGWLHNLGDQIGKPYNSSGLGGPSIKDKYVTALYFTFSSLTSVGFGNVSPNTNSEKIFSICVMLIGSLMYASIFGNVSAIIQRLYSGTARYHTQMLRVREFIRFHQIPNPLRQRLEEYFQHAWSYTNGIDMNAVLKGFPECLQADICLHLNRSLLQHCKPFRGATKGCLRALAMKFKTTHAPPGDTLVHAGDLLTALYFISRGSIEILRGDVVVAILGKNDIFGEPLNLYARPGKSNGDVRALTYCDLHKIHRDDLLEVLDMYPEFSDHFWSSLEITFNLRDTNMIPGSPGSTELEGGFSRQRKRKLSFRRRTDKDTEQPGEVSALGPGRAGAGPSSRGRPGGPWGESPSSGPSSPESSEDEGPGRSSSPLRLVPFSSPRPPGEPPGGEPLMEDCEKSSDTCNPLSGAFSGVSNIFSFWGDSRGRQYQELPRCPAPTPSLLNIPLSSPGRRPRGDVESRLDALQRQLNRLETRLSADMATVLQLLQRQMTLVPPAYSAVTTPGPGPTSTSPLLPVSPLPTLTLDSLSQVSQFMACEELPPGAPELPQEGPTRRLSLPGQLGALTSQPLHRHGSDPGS
Sequence of Cytochrome P450 2C9 (P11712 whole entry): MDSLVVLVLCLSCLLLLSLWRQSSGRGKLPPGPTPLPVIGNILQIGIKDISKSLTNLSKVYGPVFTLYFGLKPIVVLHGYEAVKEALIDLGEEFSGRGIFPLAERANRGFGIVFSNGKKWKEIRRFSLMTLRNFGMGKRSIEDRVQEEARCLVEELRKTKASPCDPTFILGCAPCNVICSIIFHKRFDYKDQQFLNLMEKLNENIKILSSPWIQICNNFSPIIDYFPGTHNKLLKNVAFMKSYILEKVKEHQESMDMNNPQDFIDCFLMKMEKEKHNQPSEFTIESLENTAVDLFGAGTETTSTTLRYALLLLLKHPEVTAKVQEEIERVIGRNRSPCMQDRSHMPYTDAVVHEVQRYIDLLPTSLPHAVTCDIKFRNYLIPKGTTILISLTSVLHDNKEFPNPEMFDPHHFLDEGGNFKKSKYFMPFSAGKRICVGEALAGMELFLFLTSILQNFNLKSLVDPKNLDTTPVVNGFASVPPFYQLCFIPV

The compound `CCC(=O)CCCCC[C@H](NC(=O)C1CN(C)C1)c1ncc(-c2cc3ccccc3nc2OC)o1` had an EC50 at Histone deacetylase of 50 nM. Also, the IC50 on Histone deacetylase 1 is 1.7 nM; on Histone deacetylase 2, 2.8 nM; against Histone deacetylase 3, 1.1 nM; in data set [2] it was 177 nM; on Cytochrome P450 2D6, greater than 20000 nM; against Cytochrome P450 2C9 it was greater than 20000 nM. Besides, the IC50 in [5] is 3600 nM; in [6], 10000 nM. In addition, the inhibition entry in data set [1] was “inactive”. Also, the Activity entry in data set [3] is given as “Non-Toxic”. The Papp in [4] worked out at 10.5 ×10⁻⁶ cm/s. This compound yielded a F in data set [7] of 62%. In addition, the bioavailability in data set [8] came to 30%. Also, the clearance in data set [9] is 20 mL/min/kg. The Vd in data set [10] is 0.64 L/kg. In addition, the half-life was 3.3 h in data set [11] and 3.7 h in data set [12]. Moreover, the AUC in [13] amounted to 9.3 µM·h; in data set [14], 21.5 µM·h; in data set [15] it was 2.6 µM·h.

The EC50 is the concentration at which the effect is half-maximal. As a reminder, the IC50 is the midpoint of a concentration-inhibition curve. A word on the bioavailability: it is the share of a dose that reaches the circulation, judged against a reference dose that is usually intravenous. Higher therefore signals good availability. Usually clearance stands for the volume of plasma or blood freed of the substance per unit of time. Low readings indicate a low capacity for elimination, high ones a high capacity for elimination. By half-life is commonly meant the time in which the quantity being followed falls by half. Low readings indicate fast loss, high ones slow loss. A word on the AUC: it is concentration integrated over time. A lower AUC goes with less exposure.
